Publication PMC8570090 (Bioorganic & medicinal chemistry letters, 2020)

Legend:
[1] = Single dose pharmacokinetics in mice, intraperitoneal injection; format: in vivo
Stability of PI-103BE = format: in vitro ADME; settings: species found after treatment with PI-103BE (9); for Fraction in culture medium: all time points
[2] = Single dose pharmacokinetics in mice, oral gavage; format: in vivo; settings: single oral dose 10 mg/kg
In short: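 Female ovariectomized Nu/Nu mice, 4–6 weeks old (n = 5), received a single 10 mg/kg dose by gavage in 5% DMSO/40% PEG 400/55% saline. Orbital-sinus blood was drawn at 0.5, 1, 3, 8 and 24 h, with one sampling per group, into EDTA. Plasma was separated at 4 °C and frozen at −80 °C. Drug and metabolites were quantified by C18 UHPLC–MS (formic acid water/acetonitrile gradient).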

[3] = system: human prostate carcinoma 22Rv1; assay: In vitro antiproliferative assay; format: cell-based; settings: Fig. 5
In short: (§1)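 Cells seeded at 50,000 per well in DMEM with 5% FBS. Exposed for 4 days to test compound at 6 concentrations, with DMSO vehicle and a reference compound as positive control. Cell numbers counted on a Coulter counter. Survival ratio is treated over vehicle cell number. IC50 taken from dose-response curves. Run in triplicate, mean ± SD.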

[4] = system: human lung carcinoma A549; assay: In vitro antiproliferative assay; format: cell-based; settings: Fig. 5
In short: as §1

[5] = system: human cervical cancer HeLa; assay: In vitro antiproliferative assay; format: cell-based; settings: Fig. 5
In short: as §1

[6] = system: human breast adenocarcinoma MDA-MB-231; assay: In vitro antiproliferative assay; format: cell-based; settings: Fig. 5
In short: as §1

[7] = system: panel of cancer cell lines; assay: In vitro antiproliferative activity, panel of six cancer cell lines; format: cell-based, human; settings: IC50 ratio across A549, MDA-MB-231, HeLa, 22Rv1, PC-3, SKOV-3
In short: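 Cells plated at 50,000 per well in DMEM with 5% FBS and exposed for 4 days to test compound at 6 doses. DMSO served as vehicle control and the parent inhibitor as positive control. Cells were counted on a Coulter counter. Survival ratio is treated over vehicle cell number, and IC50 is taken from dose-response curves. Run in triplicate, mean ± SD.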

Row | Peak plasma concentration of PI-103, times lower than after i.p. PI-103BE ([1]; 10 mg/kg IP, 7-treated vs PI-103BE-treated) | Fraction of total drug content in cell culture media (Stability of PI-103BE; 0.5 h) | Fraction of total drug content in cell culture media (Stability of PI-103BE; 1 h) | Fraction of total drug content in cell culture media (Stability of PI-103BE; 3 h) | Fraction of total drug content in cell culture media (Stability of PI-103BE; 8 h) | Fraction of total drug content in cell culture media (Stability of PI-103BE; 24 h) | Fraction in culture medium (Stability of PI-103BE) | Oral bioavailability [2] | PI-103BE in plasma ([1]; 10 mg/kg IP of labelled compound, analyte PI-103BE) | Concentration in cell culture media (Stability of PI-103BE; 3 h) | Concentration in cell culture media (Stability of PI-103BE; 8 h) | Concentration in cell culture media (Stability of PI-103BE; 24 h) | Compound | Antiproliferative activity [3] | Antiproliferative activity [4] | Antiproliferative activity [5] | Antiproliferative activity [6] | Times less potent than PI-103 (7) [7]
1 | 10 times | 2.02% | 2.52% | 3.30% | 3.27% | 3.81% | < 4% | no oral bioavailability |  |  |  |  | Oc1cccc(-c2nc(N3CCOCC3)c3oc4ncccc4c3n2)c1 [PI-103 (7), 3-(4-Morpholinopyrido[3′,2′:4,5]furo[3,2-d]pyrimidin-2-yl)phenol, reference compound] |  |  |  |  | 
2 |  | 97.95% |  | 96.70% | 96.73% | 96.19% | > 95% |  |  |  |  |  | OB(O)c1cccc(-c2nc(N3CCOCC3)c3oc4ncccc4c3n2)c1 [PI-103BA (10), (3-(4-Morpholinopyrido[3′,2′:4,5]furo[3,2-d]pyrimidin-2-yl)phenyl)boronic acid] | dose dependent antiproliferative activities | dose dependent antiproliferative activities | dose dependent antiproliferative activities | dose dependent antiproliferative activities | 
3 |  | 1.61% | 0.32% | 0% | 0% | 0% |  |  | no PI-103BE was detected in plasma | 0 nM | 0 nM | 0 nM | CC1(C)OB(c2cccc(-c3nc(N4CCOCC4)c4oc5ncccc5c4n3)c2)OC1(C)C [PI-103BE (9), 4-Morpholino-2-(3-(4,4,5,5-tetramethyl-1,3,2-dioxaborolan-2-yl)phenyl)pyrido[3′,2′:4,5] furo[3,2-d]pyrimidine] |  |  |  |  | 3 ~ 24 times
